21 compounds from ChEMBL document CHEMBL1144504, “Antitumor studies. Part 1: design, synthesis, antitumor activity, and AutoDock study of 2-deoxo-2-phenyl-5-deazaflavins and 2-deoxo-2-phenylflavin-5-oxides as a new class of antitumor agents” (Bioorg Med Chem, 2007) can be followed below.

The test system of assay [1] is KB. The experiment in a line: Growth inhibition of human KB cells by MTT assay. Type of assay: functional, cell-based. The essentials: (§1)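 5×10^3 cells per well seeded with compound added simultaneously, triplicate wells, 72 h at 37 °C in humidified 5% CO2. MTT (5 mg/mL stock in Ca/Mg-free PBS) added for a further 4 h at 37 °C. Formazan solubilized in 0.02 N HCl/50% DMF/20% SDS, OD570 read. Inhibition (%) = (1 − T/C) × 100 against mean control; IC50 taken from dose–response curve.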

In assay [2] the test system is A-431. The assay can be described thus: Growth inhibition of human A431 cells by MTT assay. Type of assay: functional, cell-based. The procedure, abridged: as §1
In assay [3] the test system is CCRF-HSB-2. The experiment in a line: Growth inhibition of human CCRF-HSB-2 cells by MTT assay. It counts as functional, cell-based. The procedure, abridged: as §1
The test system of assay [4] is HCT-116. The experiment in a line: Growth inhibition of human HCT116 cells by MTT assay. It counts as functional, cell-based. The essentials: as §1
Assay [5] deals with NCI-H460. The assay can be described thus: Growth inhibition of human NCI-H460 cells by MTT assay. Type of assay: functional, cell-based. The procedure, abridged: as §1
Assay [6] has as its system Mus musculus. The assay can be described thus: Weight change in intratumorally dosed BALB/c nude mouse bearing human A431 cells at 25 mg/kg after 17 days. It counts as functional, A-431. The essentials: (§2)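 BALB/c nude mice bearing subcutaneous A431 tumors, dosed from the day tumors reach 100–300 mm3. Vehicle: 0.5% gum arabic suspension. Intratumoral schedule: days 1-5, 8-12, 15-19. Intraperitoneal and oral schedule: daily, days 1-10. Body weight change in g recorded at 17 days (it), 10 days (ip) or 18 days (po) after treatment.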

In assay [7] the test system is A-431. The assay can be described thus: Antitumor activity against human A431 xenograft in intratumorally dosed BALB/c nude mouse at 25 mg/kg after 17 days relative control. Type of assay: functional. The procedure, abridged: (§3)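 A431 implanted subcutaneously in BALB/c nude mice; dosing begins (day 1) when tumors reach 100–300 mm3. Compound suspended in 0.5% gum arabic. Intratumoral: five daily doses per week for 3 weeks (days 1-5, 8-12, 15-19). Intraperitoneal and oral: daily for 10 days (days 1-10). Tumor length a and width b measured 2–3 times weekly; volume = a×b²/2; T/C % = (Tn/T1)×100/(Cn/C1).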

In assay [8] the test system is A-431. The experiment in a line: Antitumor activity against human A431 xenograft in BALB/c nude mouse at 75 mg/kg, po after 18 days relative control. It counts as functional. The procedure, abridged:
as §3

In assay [9] the test system is Mus musculus. The experiment in a line: Weight change in human […] A431 xenografted BALB/c nude mouse at 75 mg/kg, po after 18 days. Type of assay: functional. The procedure, abridged:
as §2

Assay [10] has as its system A-431. The experiment in a line: Antitumor activity against human A431 xenograft in BALB/c nude mouse at 100 mg/kg, ip after 10 days relative control. Type of assay: functional. To be noted: route intraperitoneal. The essentials:
as §3

The test system of assay [11] is Mus musculus. The assay can be described thus: Weight change in human A431 xenografted BALB/c nude mouse at 150 mg/kg, po after 18 days. It counts as functional. The procedure, abridged:
as §2

Assay [12] has as its system Mus musculus. The experiment in a line: Weight change in human A431 xenografted BALB/c nude mouse at 100 mg/kg, ip after 10 days. It counts as functional. To be noted: route intraperitoneal. The essentials: as §2
Assay [13] deals with A-431. The experiment in a line: Antitumor activity against human A431 xenograft in BALB/c nude mouse at 150 mg/kg, po after 18 days relative control. Type of assay: functional. The essentials: as §3
In assay [14] the test system is Mus musculus. The experiment in a line: Weight change in intratumorally dosed BALB/c nude mouse bearing human A431 cells at 1 mg/kg after 17 days. It counts as functional, A-431. The essentials:
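A431 was transplanted subcutaneously into BALB/c nude mice. Intratumoral injections of a suspension in 0.5% gum arabic started when tumors reached 100–300 mm3. Injections were given five consecutive days per week for 3 weeks (days 1–5, 8–12, 15–19). Body weight change (g) was recorded on day 17.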

Assay [15] has as its system Mus musculus. The assay can be described thus: Weight change in human A431 xenografted BALB/c nude mouse at 1 mg/kg, po after 18 days. Type of assay: functional. The procedure, abridged:
(§4)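 Subcutaneous A431 xenografts in BALB/c nude mice were dosed orally once tumors reached 100–300 mm3 (day 1). Dosing was daily for days 1–10 as a suspension in 0.5% gum arabic. Volume = (a×b²)/2 from calipered length and width. Relative volume T/C % = (Tn/T1)×100/(Cn/C1) and body weight change (g) were assessed 18 days after treatment.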

Assay [16] relates to Mus musculus. The assay can be described thus: Weight change in human A431 xenografted BALB/c nude mouse at 1 mg/kg, ip after 10 days. It counts as functional. As to conditions: route intraperitoneal. The essentials:
(§5)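 A431 cells implanted subcutaneously into BALB/c nude mice. Dosing began (day 1) once tumors reached 100–300 mm3, given ip as a suspension in 0.5% gum arabic, daily for days 1–10. Tumor length (a) and width (b) were measured 2–3 times weekly; volume = (a×b²)/2. T/C % = (Tn/T1)×100/(Cn/C1), read on day 10. Body weight change was given in g.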

The test system of assay [17] is A-431. The assay can be described thus: Antitumor activity against human A431 xenograft in BALB/c nude mouse at 1 mg/kg, po after 18 days relative control. It counts as functional. The procedure, abridged:
as §4

For assay [18], the system named is A-431. The assay can be described thus: Antitumor activity against human A431 xenograft in BALB/c nude mouse at 1 mg/kg, ip after 10 days relative control. Type of assay: functional. As to conditions: route intraperitoneal. The essentials:
as §5

For the compound `O=c1nc(-c2ccccc2)nc2[nH]c3ccccc3cc1-2`, the IC50 in [1] is 5120 nM; in assay [2], 3880 nM; in assay [3] it was 3830 nM.
`Cc1cccc2cc3c(=O)nc(-c4ccccc4)nc-3n(C)c12`: the IC50 in assay [1] is 3980 nM; in [3], 700 nM.
In the case of `Cc1ccc2c(c1)cc1c(=O)nc(-c3ccccc3)nc-1n2C`, the IC50 was found to be 1860 nM in [1]; 2450 nM in assay [2]; 1490 nM in assay [3]; 1680 nM in assay [4]; 2080 nM in assay [5].
Regarding `CCn1c2nc(-c3ccccc3)nc(=O)c-2cc2cc(C)ccc21`, the IC50 in [1] came to 510 nM; in assay [3], 730 nM.
On to `Cc1ccc2c(c1)[n+]([O-])c1c(=O)nc(-c3ccccc3)nc-1n2C`, for which the IC50 came to 1750 nM in [1], 500 nM in assay [3], 3250 nM in [4] and 4390 nM in assay [5].
For the compound `CCn1c2nc(-c3ccccc3)nc(=O)c-2cc2ccccc21`, the Activity is -1.6 g in assay [6] and 109% in assay [7]. For the same compound, the figures for the IC50 in assay [1], in assay [2] and in assay [3] were 2620 nM, 760 nM and 1790 nM, respectively.
For the compound `COc1ccc2c(c1)[n+]([O-])c1c(=O)nc(-c3ccccc3)nc-1n2C`, the IC50 in assay [4] worked out at 720 nM; in assay [5] it was 1330 nM.
In turn, `COc1cccc2c1C(=O)c1c(O)c3c(c(O)c1C2=O)C[C@@](O)(C(=O)CO)C[C@@H]3O[C@H]1C[C@H](N)[C@H](O)[C@H](C)O1` [DOXORUBICIN] returned a concentration for half-maximal inhibition (IC50) in assay [2] of 50 nM.
Turning to `COc1ccc2cc3c(=O)nc(-c4ccccc4)nc-3n(C)c2c1`, the values for the IC50 in assay [1] and in assay [3] were 5040 nM and 2140 nM, respectively.
As for `CC(C)n1c2nc(-c3ccccc3)nc(=O)c-2[n+]([O-])c2ccccc21`, the IC50 in assay [1] came to 2180 nM; in assay [3], 980 nM; in assay [4], 6580 nM; in assay [5] it was 6050 nM.
Take `Cn1c2nc(-c3ccccc3)nc(=O)c-2cc2ccccc21`: the Activity in assay [6] is listed as 0.1 g; in assay [8], 97.6%; in assay [9], -0.9 g; in [10], 53.4%; in [11] it was -0.4 g; in assay [12] it was -1.7 g. The values for the Activity in [13] and in [7] were 51.8% and 57.2%, respectively. The IC50 in assay [1] turned out to be 2330 nM; in assay [2], 1440 nM; in assay [3] it was 11800 nM; in assay [4], 2110 nM; in [5] it was 2230 nM.
`Cc1cccc2cc3c(=O)nc(-c4ccccc4)nc-3[nH]c12`: the IC50 was more than 350000 nM in assay [1] and 299000 nM in assay [3].
Take `Nc1ccn([C@@H]2O[C@H](CO)[C@@H](O)[C@@H]2O)c(=O)n1` [CYTARABINE]: the IC50 in assay [1] worked out at 700 nM; in assay [3] it was 150 nM.
With `COc1cc2c(c(OC)c1OC)[n+]([O-])c1c(=O)nc(-c3ccccc3)nc-1n2C`, the IC50 is 3760 nM in [4] and 3720 nM in [5].
In the case of `COc1ccc2cc3c(=O)nc(-c4ccccc4)nc-3[nH]c2c1`, the IC50 in [1] turned out to be 62700 nM; in assay [3], 24400 nM.
Consider `COc1ccc2c(c1)cc1c(=O)nc(-c3ccccc3)nc-1n2C`, for which the IC50 is 500 nM in [1], 1230 nM in [3], 2910 nM in assay [4] and 3100 nM in assay [5].
Take `Cn1c2nc(-c3ccccc3)nc(=O)c-2[n+]([O-])c2ccccc21`: the IC50 in assay [1] amounted to 1080 nM; in [2], 1310 nM; in assay [3], 970 nM; in assay [4] it was 1800 nM; in assay [5] it was 2720 nM.
`CCn1c2nc(-c3ccccc3)nc(=O)c-2[n+]([O-])c2ccccc21`: the IC50 in assay [1] was determined as 2380 nM; in [3], 960 nM.
Take `CN[C@@H]1C[C@H]2O[C@@](C)([C@@H]1OC)n1c3ccccc3c3c4c(c5c6ccccc6n2c5c31)C(=O)NC4` [STAUROSPORINE]: the Activity in assay [14] was -0.6 g; in [15] it was -2 g; in assay [16], -1 g; in [17] it was 72.9%; in [18], 84.9%.
Take `Cc1cccc2c1n(C)c1nc(-c3ccccc3)nc(=O)c-1[n+]2[O-]`: the IC50 was found to be 3280 nM in assay [1] and 1290 nM in [3].
The corresponding values for `CCn1c2nc(-c3ccccc3)nc(=O)c-2[n+]([O-])c2cc(C)ccc21` are 2970 nM and 1710 nM.
